Square brackets hold non-standard residues; d marks the D form. Peptide text beside a SMILES is read from it. Ahx = NCCCCCC(=O)O
Experiments:
MT4 [1] = experiment: (§1) Inhibitory potency of gp41 fragment against HIV-1 induced cytopathic effect in MT-4 cell assay at 20 uM; assay type: functional; conditions: Homo sapiens
Method in brief: (§2)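 MT4 cells (exponential growth) at 5×10^5 cells/mL infected with HIV-1 IIIB (100× TCID50) for 1 h at 37 °C, diluted 6-fold, added to serially diluted peptide in RPMI 1640/FCS medium; mock-infected controls. After 5 days at 37 °C, 5% CO2, cells lysed with Nonidet-40 and DNA content read by propidium iodide. Inhibition = restoration of infected-cell growth relative to uninfected controls; cytotoxicity measured in parallel.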

MT4 [2] = experiment: Inhibitory potency of gp41 fragment against HIV-1 induced cytopathic effect in MT-4 cell assay at 200 uM; assay type: functional; conditions: Homo sapiens
MT4 [3] = experiment: Inhibitory potency of gp41 fragment against HIV-1 induced cytopathic effect in MT-4 cell assay at 5 uM; assay type: functional; conditions: Homo sapiens
MT4 [4] = experiment: Inhibitory potency of gp41 fragment against HIV-1 induced cytopathic effect in MT-4 cell assay at 6.4 uM; assay type: functional; conditions: Homo sapiens
MT4 [5] = experiment: as §1; assay type: functional, Homo sapiens; conditions: Homo sapiens, MT4; method in brief: as §2
MT4 [6] = experiment: Inhibitory potency of gp41 fragment against HIV-1 induced cytopathic effect in MT-4 cell assay at 8 uM; assay type: functional; conditions: Homo sapiens
MT4 [7] = experiment: Inhibitory potency of gp41 fragment against HIV-1 induced cytopathic effect in MT-4 cell assay at 16 uM; assay type: functional; conditions: Homo sapiens
MT4 [8] = experiment: Inhibitory potency of gp41 fragment against HIV-1 induced cytopathic effect in MT-4 cell assay; assay type: functional, cell-based; conditions: Homo sapiens
MT4 [9] = experiment: Inhibitory potency of gp41 fragment against HIV-1 induced cytopathic effect in MT-4 cell assay at 40 uM; assay type: functional; conditions: Homo sapiens
MT4 [10] = experiment: Inhibitory potency of gp41 fragment against HIV-1 induced cytopathic effect in MT-4 cell assay at 80 uM; assay type: functional; conditions: Homo sapiens

CC[C@H](C)[C@H](NC(=O)CNC(=O)[C@H](Cc1c[nH]c2ccccc12)NC(=O)[C@@H](NC(=O)[C@@H](NC(=O)[C@H](CC(C)C)NC(=O)[C@H](CCC(N)=O)NC(=O)[C@H](CC(C)C)NC(=O)[C@H](CC(C)C)NC(=O)CNC(=O)CNC(=O)[C@H](CS)NC(C)=O)[C@@H](C)O)C(C)C)C(=O)N[C@@H](CCCCN)C(=O)N[C@@H](CCC(N)=O)C(=O)N[C@@H](CC(C)C)C(=O)N[C@@H](CCC(N)=O)C(=O)N[C@@H](C)C(=O)N[C@@H](CCCN=C(N)N)C(=O)N[C@H](C(=O)N[C@@H](CC(C)C)C(=O)O)[C@@H](C)CC (Ac-CGGLLQLTVWGIKQLQARIL-OH)
inhibition at 20 µM (MT4 [1]): 30%

CC[C@H](C)[C@H](NC(=O)CNC(=O)[C@H](Cc1c[nH]c2ccccc12)NC(=O)[C@@H](NC(=O)[C@@H](NC(=O)[C@H](CC(C)C)NC(=O)[C@H](CCC(N)=O)NC(=O)[C@H](CC(C)C)NC(=O)[C@H](CC(C)C)NC(=O)[C@H](Cc1c[nH]cn1)NC(=O)[C@H](CCC(N)=O)NC(=O)[C@H](CCC(N)=O)NC(=O)[C@H](C)NC(=O)[C@H](CCC(=O)O)NC(=O)[C@@H](NC(=O)[C@H](C)NC(=O)[C@H](CCCN=C(N)N)NC(=O)[C@H](CC(C)C)NC(=O)[C@H](CC(C)C)NC(=O)[C@H](CC(N)=O)NC(=O)[C@H](CC(N)=O)NC(C)=O)[C@@H](C)CC)[C@@H](C)O)C(C)C)C(=O)N[C@@H](C)C(=O)N[C@@H](C)C(=O)N[C@@H](CC(C)C)C(=O)N[C@@H](CCC(N)=O)C(=O)N[C@@H](C)C(=O)N[C@@H](CCCN=C(N)N)C(=O)N[C@H](C(=O)N[C@@H](C)C(=O)N[C@@H](C)C(=O)N[C@H](C(=O)N[C@@H](CCC(=O)O)C(=O)N[C@@H](C)C(=O)N[C@@H](Cc1ccc(O)cc1)C(=O)N[C@@H](CC(C)C)C(=O)N[C@@H](C)C(=O)N[C@@H](C)C(=O)N[C@@H](CCC(N)=O)C(=O)O)C(C)C)[C@@H](C)CC (Ac-NNLLRAIEAQQHLLQLTVWGIAALQARIAAVEAYLAAQ-OH)
inhibition at 20 µM (MT4 [1]): 22%

CC[C@H](C)[C@H](NC(=O)CCCCCNC(=O)CCCCCNC(=O)CCCCCNC(=O)[C@H](CC(C)C)NC(=O)[C@H](CCC(N)=O)NC(=O)[C@H](CC(C)C)NC(=O)[C@H](CC(C)C)NC(=O)[C@H](Cc1c[nH]cn1)NC(=O)[C@H](CCC(N)=O)NC(C)=O)C(=O)N[C@@H](CCCCN)C(=O)N[C@@H](CCC(N)=O)C(=O)N[C@@H](CC(C)C)C(=O)N[C@@H](CCC(N)=O)C(=O)N[C@@H](C)C(=O)N[C@@H](CCCN=C(N)N)C(=O)N[C@H](C(=O)N[C@@H](CC(C)C)C(=O)N[C@@H](C)C(=O)N[C@H](C(=O)N[C@@H](CCC(=O)O)C(=O)O)C(C)C)[C@@H](C)CC (Ac-QHLLQL[Ahx][Ahx][Ahx]IKQLQARILAVE-OH)
inhibition at 200 µM (MT4 [2]): 0%

CC[C@H](C)[C@H](N)C(=O)N[C@@H](CCCCN)C(=O)N[C@@H](CCC(N)=O)C(=O)N[C@@H](CC(C)C)C(=O)N[C@@H](CCC(N)=O)C(=O)N[C@@H](C)C(=O)N[C@@H](CCCN=C(N)N)C(=O)N[C@H](C(=O)N[C@@H](CC(C)C)C(=O)N[C@@H](C)C(=O)N[C@H](C(=O)N[C@@H](CCC(=O)O)C(=O)N[C@@H](CCCN=C(N)N)C(=O)N[C@@H](Cc1ccc(O)cc1)C(=O)N[C@@H](CC(C)C)C(=O)N[C@@H](CCCCN)C(=O)N[C@@H](CC(=O)O)C(=O)N[C@@H](CCC(N)=O)C(=O)O)C(C)C)[C@@H](C)CC (H-IKQLQARILAVERYLKDQ-OH)
inhibition at 200 µM (MT4 [2]): 0%

CC[C@H](C)[C@H](NC(=O)CNC(=O)[C@H](Cc1c[nH]c2ccccc12)NC(=O)[C@@H](NC(=O)[C@@H](NC(=O)[C@H](CC(C)C)NC(=O)[C@H](CCC(N)=O)NC(=O)[C@H](CC(C)C)NC(=O)[C@H](CC(C)C)NC(=O)[C@H](Cc1c[nH]cn1)NC(=O)[C@H](CCC(N)=O)NC(=O)[C@H](CCC(N)=O)NC(=O)[C@H](C)NC(=O)[C@H](CCC(=O)O)NC(=O)[C@@H](NC(=O)[C@H](C)NC(=O)[C@H](CCCN=C(N)N)NC(=O)[C@H](CC(C)C)NC(=O)[C@H](CC(C)C)NC(=O)[C@H](CC(N)=O)NC(=O)[C@@H](N)CC(N)=O)[C@@H](C)CC)[C@@H](C)O)C(C)C)C(=O)N[C@@H](CCCCN)C(=O)N[C@@H](CCC(N)=O)C(=O)N[C@@H](CC(C)C)C(=O)N[C@@H](CCC(N)=O)C(=O)N[C@@H](C)C(=O)N[C@@H](CCCN=C(N)N)C(=O)N[C@H](C(=O)N[C@@H](CC(C)C)C(=O)N[C@@H](C)C(=O)N[C@H](C(=O)N[C@@H](CCC(=O)O)C(=O)O)C(C)C)[C@@H](C)CC (H-NNLLRAIEAQQHLLQLTVWGIKQLQARILAVE-OH)
inhibition at 5 µM (MT4 [3]): 37%

CCCCCCCCCCCCC(N)C(=O)N[C@@H](CC(C)C)C(=O)N[C@@H](CCC(N)=O)C(=O)N[C@@H](CC(C)C)C(=O)N[C@H](C(=O)N[C@H](C(=O)N[C@@H](Cc1c[nH]c2ccccc12)C(=O)NCC(=O)N[C@H](C(=O)N[C@@H](CCCCN)C(=O)N[C@@H](CCC(N)=O)C(=O)N[C@@H](CC(C)C)C(=O)N[C@@H](CCC(N)=O)C(=O)N[C@@H](C)C(=O)N[C@@H](CCCN=C(N)N)C(=O)N[C@H](C(=O)O)[C@@H](C)CC)[C@@H](C)CC)C(C)C)[C@@H](C)O (some centres undefined) (HELM PEPTIDE1{[CCCCCCCCCCCCC(N)C(=O)[*:2]].L.Q.L.T.V.W.G.I.K.Q.L.Q.A.R.I}$$$$V2.0)
inhibition at 6.4 µM (MT4 [4]): 37%

CCCCCCCCCCCCC(N)C(=O)N[C@@H](CCC(N)=O)C(=O)N[C@@H](Cc1c[nH]cn1)C(=O)N[C@@H](CC(C)C)C(=O)N[C@@H](CC(C)C)C(=O)N[C@@H](CCC(N)=O)C(=O)N[C@@H](CC(C)C)C(=O)N[C@H](C(=O)N[C@H](C(=O)N[C@@H](Cc1c[nH]c2ccccc12)C(=O)NCC(=O)N[C@H](C(=O)N[C@@H](CCCCN)C(=O)N[C@@H](CCC(N)=O)C(=O)N[C@@H](CC(C)C)C(=O)N[C@@H](CCC(N)=O)C(=O)N[C@@H](C)C(=O)N[C@@H](CCCN=C(N)N)C(=O)N[C@H](C(=O)N[C@@H](CC(C)C)C(=O)N[C@@H](C)C(=O)N[C@H](C(=O)N[C@@H](CCC(=O)O)C(=O)N[C@@H](CCCN=C(N)N)C(=O)N[C@@H](Cc1ccc(O)cc1)C(=O)N[C@@H](CC(C)C)C(=O)N[C@@H](CCCCN)C(=O)N[C@@H](CC(=O)O)C(=O)N[C@@H](CCC(N)=O)C(=O)O)C(C)C)[C@@H](C)CC)[C@@H](C)CC)C(C)C)[C@@H](C)O (some centres undefined) (HELM PEPTIDE1{[CCCCCCCCCCCCC(N)C(=O)[*:2]].Q.H.L.L.Q.L.T.V.W.G.I.K.Q.L.Q.A.R.I.L.A.V.E.R.Y.L.K.D.Q}$$$$V2.0)
inhibition at 20 µM (MT4 [5]): 0%
inhibition at 5 µM (MT4 [3]): 10%
inhibition at 8 µM (MT4 [6]): 15%

CCCCCCCCCCCCC(N)C(=O)N[C@@H](CCC(N)=O)C(=O)N[C@@H](CC(C)C)C(=O)N[C@H](C(=O)N[C@H](C(=O)N[C@@H](Cc1c[nH]c2ccccc12)C(=O)NCC(=O)N[C@H](C(=O)N[C@@H](CCCCN)C(=O)N[C@@H](CCC(N)=O)C(=O)N[C@@H](CC(C)C)C(=O)N[C@@H](CCC(N)=O)C(=O)N[C@@H](C)C(=O)N[C@@H](CCCN=C(N)N)C(=O)N[C@H](C(=O)O)[C@@H](C)CC)[C@@H](C)CC)C(C)C)[C@@H](C)O (some centres undefined) (HELM PEPTIDE1{[CCCCCCCCCCCCC(N)C(=O)[*:2]].Q.L.T.V.W.G.I.K.Q.L.Q.A.R.I}$$$$V2.0)
inhibition at 16 µM (MT4 [7]): 32%
IC50 (MT4 [8]): 8.9 µM

CC[C@H](C)[C@H](NC(=O)[C@H](CCCN=C(N)N)NC(=O)[C@H](C)NC(=O)[C@H](CCC(N)=O)NC(=O)[C@H](CC(C)C)NC(=O)[C@H](CCC(N)=O)NC(=O)[C@H](CCCCN)NC(=O)[C@@H](NC(=O)CNC(=O)[C@H](Cc1c[nH]c2ccccc12)NC(=O)[C@@H](NC(=O)[C@@H](NC(=O)[C@H](CC(C)C)NC(=O)[C@H](CCC(N)=O)NC(=O)[C@H](CC(C)C)NC(=O)CCCCCN)[C@@H](C)O)C(C)C)[C@@H](C)CC)C(=O)O (HELM PEPTIDE1{[NCCCCCC(=O)[*:2]].L.Q.L.T.V.W.G.I.K.Q.L.Q.A.R.I}$$$$V2.0)
inhibition at 40 µM (MT4 [9]): 33%

CC[C@H](C)[C@H](NC(=O)[C@H](CCCN=C(N)N)NC(=O)[C@H](C)NC(=O)[C@H](CCC(N)=O)NC(=O)[C@H](CC(C)C)NC(=O)[C@H](CCC(N)=O)NC(=O)[C@H](CCCCN)NC(=O)[C@@H](NC(=O)CNC(=O)[C@H](Cc1c[nH]c2ccccc12)NC(=O)[C@@H](NC(=O)[C@@H](NC(=O)[C@H](CC(C)C)NC(=O)[C@H](CCC(N)=O)NC(=O)CCCCCN)[C@@H](C)O)C(C)C)[C@@H](C)CC)C(=O)O (HELM PEPTIDE1{[NCCCCCC(=O)[*:2]].Q.L.T.V.W.G.I.K.Q.L.Q.A.R.I}$$$$V2.0)
inhibition at 40 µM (MT4 [9]): 11%

CC[C@H](C)[C@H](NC(=O)[C@H](CCCN=C(N)N)NC(=O)[C@H](C)NC(=O)[C@H](CCC(N)=O)NC(=O)[C@H](CC(C)C)NC(=O)[C@H](CCC(N)=O)NC(=O)CCCCCNC(=O)CCCCCNC(=O)[C@@H](NC(=O)[C@@H](NC(=O)[C@H](CC(C)C)NC(=O)[C@H](CCC(N)=O)NC(=O)[C@H](CC(C)C)NC(=O)[C@H](CC(C)C)NC(=O)[C@H](Cc1c[nH]cn1)NC(=O)[C@H](CCC(N)=O)NC(C)=O)[C@@H](C)O)C(C)C)C(=O)N[C@@H](CC(C)C)C(=O)N[C@@H](C)C(=O)N[C@H](C(=O)N[C@@H](CCC(=O)O)C(=O)O)C(C)C (HELM PEPTIDE1{[ac].Q.H.L.L.Q.L.T.V.[O=C(CCCCCN[*:1])[*:2]].[O=C(CCCCCN[*:1])[*:2]].Q.L.Q.A.R.I.L.A.V.E}$$$$V2.0)
inhibition at 80 µM (MT4 [10]): 27%

From ChEMBL document CHEMBL1129074, “Inhibitors of human immunodeficiency virus type 1 derived from gp41 transmembrane protein: structure--activity studies” (J Med Chem, 1996)
